Experimental data as given in ChEMBL document CHEMBL5724801, “EUbOPEN Chemogenomics Library - Multiplex” (2024).
Values joined by “and” are separate entries in the source; they are usually repeats but may differ in a detail not shown here. Equal values may be shown once.

Test system: U2OS
Assay: Multiplex assay against U2OS
Type: toxicity, cell-based
Conditions: human
How it was run: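 On a CQ1 microscope at 37°C and 5% CO2, live cells were imaged after compound addition. They had been stained at seeding with Hoechst33342, BioTracker Green Microtubule Cytoskeleton Dye, MitoTracker Red and Annexin V Alexa Fluor 680. CellPathfinder machine-learning gating assigned cells to Hoechst high-intensity objects or normal cells, normal cells to healthy, pyknosed or fragmented nuclei, and pyknosed cells to mitotic or apoptotic. Tubulin, mitochondrial-mass and membrane-permeability phenotypes are per cents of healthy-nucleus cells.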

[1] = 12 h, 1 µM, compound concentration 1 uM
[2] = 12 h, 10 µM, compound concentration 10 uM
[3] = 24 h, 1 µM, compound concentration 1 uM
[4] = 24 h, 10 µM, compound concentration 10 uM
[5] = 48 h, 1 µM, compound concentration 1 uM
[6] = 48 h, 10 µM, compound concentration 10 uM

SMILES: COC(=O)C1=C(C)NC(C)=C(C(=O)OC(C)C)C1c1cccc2nonc12 (centres undefined) [ISRADIPINE]
- Population Apoptotic (%) [1]: 29.03% and 12.5%
- Population Fragmented Nuclei (%) [1]: 2.02% and 3.01%
- Population Healthy Nuclei (%) [1]: 89.02% and 84.96%
- Population Hoechst High Intensity Objects (%) [1]: 0%
- Population Membrane Permeable-Phenotype (%) [1]: 0.97% and 0.88%
- Population Mitochondria Different-Phenotype (%) [1]: 0% and 5.31%
- Population Mitotic Cells (%) [1]: 70.97% and 87.5%
- Population Normal (%) [1]: 100%
- Population Pyknosed Nuclei (%) [1]: 8.96% and 12.03%
- Population Tubulin-Different-Phenotype (%) [1]: 0.97% and 0.88%
- Total Cell Count [1]: 346 and 133
- Population Apoptotic (%) [2]: 38.64% and 25.81%
- Population Healthy Nuclei (%) [2]: 87.43% and 71.74%
- Population Hoechst High Intensity Objects (%) [2]: 0% and 13.21%
- Population Membrane Permeable-Phenotype (%) [2]: 2.14% and 3.64%
- Population Mitochondria Different-Phenotype (%) [2]: 0% and 13.33%
- Population Mitotic Cells (%) [2]: 61.36% and 74.19%
- Population Normal (%) [2]: 100% and 86.79%
- Population Pyknosed Nuclei (%) [2]: 11.76% and 13.48%
- Population Tubulin-Different-Phenotype (%) [2]: 3.67% and 1.21%
- Total Cell Count [2]: 374 and 265
- Population Apoptotic (%) [3]: 48.48% and 31.25%
- Population Fragmented Nuclei (%) [3]: 1.75% and 1.23%
- Population Healthy Nuclei (%) [3]: 91.03% and 88.89%
- Population Hoechst High Intensity Objects (%) [3]: 0%
- Population Membrane Permeable-Phenotype (%) [3]: 0.24% and 2.78%
- Population Mitochondria Different-Phenotype (%) [3]: 0.24% and 4.86%
- Population Mitotic Cells (%) [3]: 51.52% and 68.75%
- Population Normal (%) [3]: 100%
- Population Pyknosed Nuclei (%) [3]: 7.22% and 9.88%
- Population Tubulin-Different-Phenotype (%) [3]: 0.72% and 0%
- Total Cell Count [3]: 457 and 162
- Population Apoptotic (%) [4]: 37.5% and 20.93%
- Population Healthy Nuclei (%) [4]: 84.47% and 69.69%
- Population Hoechst High Intensity Objects (%) [4]: 0% and 13.61%
- Population Membrane Permeable-Phenotype (%) [4]: 0.69% and 3.95%
- Population Mitotic Cells (%) [4]: 62.5% and 79.07%
- Population Normal (%) [4]: 100% and 86.39%
- Population Pyknosed Nuclei (%) [4]: 12.43% and 16.93%
- Population Tubulin-Different-Phenotype (%) [4]: 3.22% and 0%
- Total Cell Count [4]: 515 and 294
- Population Apoptotic (%) [5]: 41.54% and 54.55%
- Population Fragmented Nuclei (%) [5]: 2.53% and 3.11%
- Population Healthy Nuclei (%) [5]: 89.63% and 84.05%
- Population Hoechst High Intensity Objects (%) [5]: 0%
- Population Membrane Permeable-Phenotype (%) [5]: 1.35% and 1.39%
- Population Mitochondria Different-Phenotype (%) [5]: 0.27% and 4.17%
- Population Mitotic Cells (%) [5]: 58.46% and 45.45%
- Population Normal (%) [5]: 100%
- Population Pyknosed Nuclei (%) [5]: 7.84% and 12.84%
- Population Tubulin-Different-Phenotype (%) [5]: 1.35% and 0%
- Population Apoptotic (%) [6]: 50.83% and 53.45%
- Population Fragmented Nuclei (%) [6]: 3.44% and 6.67%
- Population Healthy Nuclei (%) [6]: 82.35% and 75.76%
- Population Hoechst High Intensity Objects (%) [6]: 0% and 9.34%
- Population Membrane Permeable-Phenotype (%) [6]: 1.58% and 4.4%
- Population Mitochondria Different-Phenotype (%) [6]: 0.14% and 6.4%
- Population Mitotic Cells (%) [6]: 49.17% and 46.55%
- Population Normal (%) [6]: 100% and 90.66%
- Population Pyknosed Nuclei (%) [6]: 14.22% and 17.58%
- Population Tubulin-Different-Phenotype (%) [6]: 2.73% and 2.8%
- Total Cell Count [6]: 844 and 364

SMILES: CN1[C@@H](CC(=O)c2ccccc2)CCC[C@H]1C[C@H](O)c1ccccc1.Cl [LOBELINE HYDROCHLORIDE]
- Population Apoptotic (%) [1]: 43.24% and 34.78%
- Population Fragmented Nuclei (%) [1]: 1.42% and 2.51%
- Population Healthy Nuclei (%) [1]: 88.07% and 85.93%
- Population Hoechst High Intensity Objects (%) [1]: 0%
- Population Membrane Permeable-Phenotype (%) [1]: 0.97% and 2.34%
- Population Mitochondria Different-Phenotype (%) [1]: 0% and 6.43%
- Population Mitotic Cells (%) [1]: 56.76% and 65.22%
- Population Normal (%) [1]: 100%
- Population Pyknosed Nuclei (%) [1]: 10.51% and 11.56%
- Population Tubulin-Different-Phenotype (%) [1]: 0.65% and 0.58%
- Total Cell Count [1]: 352 and 199
- Population Apoptotic (%) [2]: 42.42% and 20%
- Population Fragmented Nuclei (%) [2]: 1.15% and 1.84%
- Population Healthy Nuclei (%) [2]: 91.26% and 82.82%
- Population Hoechst High Intensity Objects (%) [2]: 0%
- Population Membrane Permeable-Phenotype (%) [2]: 1.76% and 8.15%
- Population Mitotic Cells (%) [2]: 57.58% and 80%
- Population Normal (%) [2]: 100%
- Population Pyknosed Nuclei (%) [2]: 7.59% and 15.34%
- Population Tubulin-Different-Phenotype (%) [2]: 4.03% and 5.19%
- Total Cell Count [2]: 435 and 163
- Population Apoptotic (%) [3]: 44.64% and 46.88%
- Population Fragmented Nuclei (%) [3]: 0.81% and 1.97%
- Population Healthy Nuclei (%) [3]: 87.88% and 85.43%
- Population Hoechst High Intensity Objects (%) [3]: 0%
- Population Membrane Permeable-Phenotype (%) [3]: 0.46% and 2.76%
- Population Mitochondria Different-Phenotype (%) [3]: 0% and 6.91%
- Population Mitotic Cells (%) [3]: 55.36% and 53.12%
- Population Normal (%) [3]: 100%
- Population Pyknosed Nuclei (%) [3]: 11.31% and 12.6%
- Population Tubulin-Different-Phenotype (%) [3]: 0.69% and 0.92%
- Total Cell Count [3]: 495 and 254
- Population Apoptotic (%) [4]: 28.79% and 39.39%
- Population Fragmented Nuclei (%) [4]: 0.84% and 0.51%
- Population Healthy Nuclei (%) [4]: 88.01% and 82.74%
- Population Hoechst High Intensity Objects (%) [4]: 0%
- Population Membrane Permeable-Phenotype (%) [4]: 0.96% and 1.23%
- Population Mitotic Cells (%) [4]: 71.21% and 60.61%
- Population Normal (%) [4]: 100%
- Population Pyknosed Nuclei (%) [4]: 11.15% and 16.75%
- Population Tubulin-Different-Phenotype (%) [4]: 2.11% and 2.45%
- Population Apoptotic (%) [5]: 42.67% and 32.61%
- Population Fragmented Nuclei (%) [5]: 2.46% and 2.85%
- Population Healthy Nuclei (%) [5]: 89.17% and 86.22%
- Population Hoechst High Intensity Objects (%) [5]: 0%
- Population Membrane Permeable-Phenotype (%) [5]: 0.75% and 0.83%
- Population Mitochondria Different-Phenotype (%) [5]: 0.13% and 5.79%
- Population Mitotic Cells (%) [5]: 57.33% and 67.39%
- Population Normal (%) [5]: 100%
- Population Pyknosed Nuclei (%) [5]: 8.37% and 10.93%
- Population Tubulin-Different-Phenotype (%) [5]: 1.25% and 0.55%
- Total Cell Count [5]: 896 and 421
- Population Apoptotic (%) [6]: 41.41% and 48.72%
- Population Fragmented Nuclei (%) [6]: 1.94% and 1.9%
- Population Healthy Nuclei (%) [6]: 88.91% and 85.76%
- Population Hoechst High Intensity Objects (%) [6]: 0%
- Population Membrane Permeable-Phenotype (%) [6]: 1.66% and 1.85%
- Population Mitochondria Different-Phenotype (%) [6]: 0.31% and 8.86%
- Population Mitotic Cells (%) [6]: 58.59% and 51.28%
- Population Normal (%) [6]: 100%
- Population Pyknosed Nuclei (%) [6]: 9.15% and 12.34%
- Population Tubulin-Different-Phenotype (%) [6]: 1.77% and 2.21%
